The EternaBench riboswitch data

System: MS2 coat protein
Assay: apparent Kd, MS2 coat protein; higher = weaker binding; RNA-MaP array; FMN 200 µM where present
Method in brief: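 Designs were transcribed by stalled E. coli RNA polymerase on Illumina sequencing-chip clusters. They were titrated with SNAP-549-labelled MS2 coat protein from 0.7 or 1.5 nM, doubling to 3 µM, in 100 mM Tris-HCl pH 7.5, 80 mM KCl, 4 mM MgCl2, BSA, DTT, yeast tRNA and Tween-20, without and then with constant ligand. The apparent Kd is the median of filtered per-cluster fits after normalisation of green signal to red-channel RNA signal and control-cluster median Fmax.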

[1] = designed as: OFF switch for flavin mononucleotide, no ligand
[2] = ligand present: flavin mononucleotide, designed as: OFF switch for flavin mononucleotide
[3] = designed as: ON switch for flavin mononucleotide, no ligand
[4] = ligand present: flavin mononucleotide, designed as: ON switch for flavin mononucleotide

Sequence	apparent Kd [1] [µM]	apparent Kd [2] [µM]	apparent Kd [3] [µM]	apparent Kd [4] [µM]
GAGCUCGAUGAGAAGGGUUACAUGAGGAUCACCCAUGUCGACCUUGGCGUAACAGGAUAUCAUCGGGCUCAGUGCGUUGACACA	0.0292	0.171		
GCGCAAACAUGAGGAUAUGUAUUAAAUAAUAAUACAGAAGGCAUGUCAAAUGACAUGAGGAUCACCCAUGUUGGCAAAAUGCGC			0.0806	0.0159
CUAAUGAGUGCGAGCUGACACAUGAGGAUCACCCAUGUAACACAGGAUAUCUGUCAAGGCGUGAAAGAGAAGGGUGGUCGGAAA			0.142	0.263
CUAGCUAUCGGAGGAUAUUCAUACCGGAAACGGACAUGAGGAUCACCCAUGUGCGGAAACGCUUGGGAGAAGGCCGAUAGCUAG			0.21	0.0189
GCAUACAUUCGAGGAUAUCGGUGAACAAAUUAACGAGAAGGCGAUAUAAUGUUUAAUCUUAUAAACAUGAGGAUCACCCAUGUA			0.0769	0.0312
GCACAUGAUACAGGAUAUGUUUUGGAUUUUAUAUGCAGUUAUUUUAUUUUGACAGAAGGGUAUACAUGAGGAUCACCCAUGUGC	0.0763	0.0481		
GGAUGCCGCUCAGGAUAUGUGGGUUGUCUAGUAUUUAGAUUCCACAUGAGGAUCACCCAUGUAACACAGAAGGGAGAUGGUGAU			0.214	0.0227
GUUCGGGCAGGAUAUACAUGAGGAUCACCCAUGUGUGUCCAUACGCGUGAGUCCUCGUGUAGAAGGGUUUGGGC	0.0232	0.0174		
CAUUAAUUGAUUAUUGAAUAUUUACAGGAUAUGUAACAUGAGGAUCACCCAUGUAAACAUGGAUUACAGAAGGGUAUUUAUAGA	0.037	0.0261		
ACAUGAGGAUGAGGAUAUUCAUACAUGAGGAUAGAAGAAGGCAUACAUGAGGAUCACCCAUGUAUACACAUGAGGAUCACCCAU	0.0825	0.0853		
UGGCAAGUAGGAUAUUGGGUGUGGGACAUGAGGAUCACCCAUGUGAUCACUCAAUCUCUCCGAGAAGGGCUAAGAA	0.014	0.0155		
GUUUUACAUGAGGAUCACCCAUGUGAGGAUAUAUUGUUAAUAGUGAUAAUUAUUGGUGGUAGAAGGCGCGUGAU	0.0468	0.0397		
AUCAGCUCGUCAGGAUAUACGUCACUGCGUCAGCAGUGUGGUAAGAUCACAUGAGGAUCACCCAUGUAGAAGGGACGAACUGAU	0.0136	0.292		
UUGUACAUUCGAGGAUAUCGGAGAGAGAUCAUUCGAGAAGGCGAUUCAUGAUGUAUUAUCCUGGACAUGAGGAUCACCCAUGUA			0.111	0.0659
UGUGUGUGGGCAGGAUAUGCAUGAAUAUGUAUGAUGUAGUGUGAUGUAACAUGAGGAUCACCCAUGUAGAAGGGCCGGUGUAUG	0.0945	0.122		
UGAAACUACGAGAAGGACAUGUGGUCCUUCAGUUACAUGAGGAUCACCCAUGUAGGAUAUCGUAGUUUCAGGAUCGUGAGAUCC	0.0328	0.0117		
CGUGCGUAUGUGAGGAUAUGCUGGUCCUUGGAUCGGCAGAAGGCACAUGAGGAUCACCCAUGUGGUGUCGUCCA	0.0858	0.0645		
GUAAAGUGAGGAUAUGGUGAGUAGUGCCUGAGCGCUGCUCACCAGAAGGCACAUGAGGAUCACCCAUGUAUAGC	0.0147	0.0272		
AUUAUGUUAGGAUAUGCUUAUGGUGGAUAGUCCAAUAUGAUGCAGAAGGGACAUGAGGAUCACCCAUGUACUGA	0.0249	0.0273		
GGACGGAAAGUGAGGAUAUGCUCUACCUCGGUAGAGCAGAAGGCACAUGAGGAUCACCCAUGUGAUUGCUGUUC	0.0271	0.261		
CUAUUGGUAACAGGAUAUAUGAGUCCUACAUGAGGAUCACCCAUGUAGGUGAUCAAACGUGAUUAGUAGAAGGGUUACCAAUAG			0.0156	0.00777

Sequence	apparent Kd [1] [µM]	apparent Kd [2] [µM]	apparent Kd [3] [µM]	apparent Kd [4] [µM]
AAAAACCGAGGAUAUACAUGAGGAUCACCCAUGUCAAAAAAAAAAAAAAAAAAAAAAGGUAGAAGGCGGAAAAA	0.0643	0.0579		
UUCAUCAAGGAAGGAUAUCUAUAUCCAACAUGAGGAUCACCCAUGUUGAGGAUCACCCAUGUAAAGGAGAAGGUUCAUAUAACU			0.0581	0.0507
CCCACGAAAGUCGAACGAUGAUGGAGAAGGACAAUAACAUGACAUGAGGAUCACCCAUGUGCCAUGUAGGAUAUCCAUCAUGGG	0.00749	0.00678		
UGGUCGCGAGGAUAUACAUGAGGAUCACCCAUGUUUGAGCGCCAUCCGUUCGGCUCGUGUAGAAGGUGCACACA	0.0219	0.0199		
AUCAGCUCGUCAGGAUAUACGUCACUGCGUCAGAAGUGUGGUAAGAUCACAUGAGGAUCACCCAUGUAGAAGGGACGAGCUGAU	0.0234	0.253		
AGCUGACGAGGAUAUACAUGAGGAUCACCCAUGUUGGUUCAGCGACGAUAGUCGCAAUGUAGAAGGUGUCAGCU	0.126	0.664		
AACAACUCUGUGAGGAUAUGCAAUUGUUGAUCAAGGCAGAAGGCACAUGAGGAUCACCCAUGUUCCUACAAGGG	0.0473	0.11		
GUGUAGCAAGGAUAUACAUGAGGAUCACCCAUGUGAAUAAGAUAGAAUAAGAUAAAGUGUAGAAGGUGUAGUGU	0.0353	0.0357		
AAAACAUGAGGAUCACCCAUGUAAAGAUCGGUUGAUGAAGGUGAGGAUAUACAAAACUUUAUGGAGUAGAAGGCACUGGGUUGA			0.109	0.0593
GUGUUACAUGAGGAUCACCCAUGUUGUUGUAGAUAAGGAUAUAUGGUAACGAGAGAAAUAAUAGAAGGUAUUAGGC			0.037	0.0316
UGAUCUGUCGCAGGAUAUUACGUUCGGGAUCUCACAUGAGGAUCACCCAUGUAAGAAGGGCGAACAGCAUUCCGGGUCGGGCAA	0.0196	0.0754		
UUGGGCGUCGUAGGAUAUGUAGGAUAUUCCUACAUGAGGAUCACCCAUGUUGACAUGGAAGAAGGACAGAAGGACGAUGUCCAU			0.278	0.00467
AACCUAUUACAGAAGGCCAGCUACAUGAGGAUCACCCAUGUCGAGUCAUGGAGGAUAUGUAGUAAUCUGCACGCGUGCGGGCAC			0.0498	0.00665
ACUUUGUUUGAGAAGGUGAAGUGGAAACAUGAGGAUCACCCAUGUAUUAGGAAGCCUGGUUUUGUCAAGGAUAUCGGGUAAAGA			0.012	0.0101
AGCUAGUCAGGAUAUGCAUACAUGUCAAAAGACGUGAAGGGACAUGAGGAUCACCCAUGUAGAAGGGACUAGCA	0.0404	0.0679		
CAUUAAUUCAUUAUAGUAAUUUUACAGGAUAUGUAACAUGAGGAUCACCCAUGUAUUCUAGGUUAACAGAAGGGUAUUACUUGU	0.0289	0.0207		
CCUUUACAUGAGGAUCACCCAUGUCAGGAUAUCCUGUUGUGUUGUCUCGGGCGACACAUGAGCCAGGAGAAGGGACGAAGGGAA	0.0417	0.0681		
AUCCGGCGUGUAGGAUAUGGAUCCGAUUAGGAUCCAGAAGGACAUGAGGAUCACCCAUGUACAUGUAAACAGUCAUCACCGGAC	0.0115	0.136		
UGAUCGAGAGAUCUUAGAUUCUGGUAGGAUAUACAUUAUAUAAGAUAUACAUGAGGAUCACCCAUGUAGAAGGACUAGAGUCUA	0.00647	0.00739		
CAUUAAUUCAUUAUAUUAAUUUUACAGGAUAUGUAACAUGAGGAUCACCCAUGUAUUCUAGGUUAACAGAAGGGUAUUGCUUGU	0.0245	0.0213		
GGAUCGUAUGUCAGGAUAUACCACUGGAUACAGUGGUAGAAGGGACAUGAGGAUCACCCAUGUCCUAUCGAUCC	0.013	0.0166		
